Measurements from different studies.
CHRNA7: Neuronal acetylcholine receptor subunit alpha-7 (CHRNA7, Homo sapiens, UniProt P36544)
Ntsr1: Neurotensin receptor type 1 (Ntsr1, Rattus norvegicus, UniProt P20789)
CNR2: Cannabinoid receptor 2 (CNR2, Homo sapiens, UniProt P34972)
HRH3: Histamine H3 receptor (HRH3, Homo sapiens, UniProt Q9Y5N1)

| SMILES | target | assay | conditions | measurement | result |
| --- | --- | --- | --- | --- | --- |
| CC(C)(C)OC(=O)N1CCN(C(=O)n2cc(-c3ccc(OC(F)(F)F)cc3)nn2)C(Cc2ccccc2)C1 (stereo not drawn) | Monoacylglycerol lipase ABHD6 (Abhd6, Mus musculus, UniProt Q8R2Y0) | enzyme activity, inhibitor | – | IC50 | 8.1 nM |
| COc1ccc2c3c([nH]c2c1)CCN(C)CC3 | CHRNA7 | ion current, antagonist, two-electrode voltage clamp | oocytes | IC50 | 10300 nM |
| CC[C@H](C)[C@H](NC(C)=O)C(=O)N[C@@H](CCC(=O)O)C(=O)N[C@H](C(=O)N[C@H](C=O)CC(=O)O)[C@@H](C)O | Caspase-2 (Homo sapiens, UniProt P42575) | enzyme activity, inhibitor | – | IC50 | 73.3 nM |
| CC(C)C[C@H](NC(=O)[C@@H](N)C(C)(C)C)C(=O)N[C@@H](CCCNC(=N)N)C(=O)N[C@@H](CCCCN)C(=O)N1CCC[C@H]1C(=O)N[C@@H](Cc1ccc(O)cc1)C(=O)O | Ntsr1 | ligand displacement, flow cytometry | – | Ki | > 100000 nM |
| CCCCCc1cc(O)c2c(c1)OC(C)(CCC=C(C)C)C=C2 (stereo not drawn) | CNR2 | ligand displacement, radioligand | cell membranes | Ki | 1740 nM |
| CCC(CC)(NC(=O)c1ccc(C2CC2)c(Cc2ccc(F)cc2)n1)C(=O)NCCOCCOCCNC(=O)c1ccc2c(c1)C(=O)OC21c2ccc(N)c(S(=O)(=O)O)c2Oc2c1ccc(N)c2S(=O)(=O)O | CNR2 | ligand displacement, radioligand | cell membranes | Ki | 141 nM |
| COc1ccc2[nH]c3c(c2c1)CCN(C)CC3 | CHRNA7 | ion current, antagonist, two-electrode voltage clamp | oocytes | IC50 | 11200 nM |
| C=C1CC[C@H]2O[C@]2(C)CC[C@@H]2[C@@H]1CC2(C)C | CNR2 | ligand displacement, radioligand | cell membranes | Ki | > 10000 nM |
| COC(=O)c1cc(N(C)C(=O)c2ccn3ncc(-c4ccc(C(=O)O)cc4)c3c2)ccc1Cl | HRH3 | cell-free assay | – | IC50 | > 30000 nM |
| CCC(CC)(NC(=O)c1ccc(N2CC(OC)C2)c(OC[C@H]2C[C@@H]2CO)n1)C(=O)NCCOCCOCCNC(=O)c1ccc2c(c1)C1(OC2=O)c2ccc(N(C)C)cc2[Si](C)(C)c2cc(N(C)C)ccc21 | CNR2 | ligand displacement, radioligand | cell membranes | Ki | 1620 nM |
| CC(C)C[C@@H]1NC(=O)[C@H](C(C)(C)C)NC(=O)[C@H](Cc2ccc(O)cc2)NC(=O)[C@@H]2CCCN2C(=O)[C@H](CCCCN)NC(=O)[C@H](CCCNC(=N)N)NC1=O | Ntsr1 | ligand displacement | – | Ki | > 100000 nM |
| CNC(=O)c1ccc(-c2cnn3ccc(C(=O)N(C)c4ccc(Cl)c(C(=O)OC)c4)cc23)cc1 | HRH3 | cell-free assay | – | IC50 | > 30000 nM |
